Laboratory results reported in ChEMBL document CHEMBL5316295, “Systematic Design of Adenosine Analogs as Inhibitors of a Clostridioides difficile-Specific DNA Adenine Methyltransferase Required for Normal Sporulation and Persistence” (J Med Chem, 2023).
Active and inactive are the calls of the source.

Legend:
[1] = molecular target: DNMT3A-DNMT3L (Mus musculus) (UniProt O88508+Q9CWR8); experiment: Inhibition of mouse DNMT3A/DNMT3L using 5'-G CATGCGTTCTAATTAGAAUGCATG-3' and 3'-GTA CGS AAG ATT AAT CTT GCG TAC G-5' as substrate and SAM as cosubstrate at 10 uM incubated for 1 hr; assay type: protein-complex assay
Method in brief: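 Dnmt3a-3L (0.5 μM) with 5 μM dsDNA, 25 μM SAM and 10 μM inhibitor in 20 mM Tris pH 7.5, 40 mM NaCl, 4 mM DTT, 20% glycerol, run 1 h at 37 °C.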

[2] = molecular target: METTL3/METTL14 (Homo sapiens) (UniProt Q86U44+Q9HCE5); experiment: Inhibition of human METTL3/METTL14 using 5'-AAC AGA AUG GGA CUG UUC-3' as substrate and SAM as cosubstrate at 10 uM incubated for 15 mins; assay type: protein-complex assay
Method in brief: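 Under CamA conditions (100 mM NaCl) the assay ran 15 min with 10 μM inhibitor. An alternative condition used 0.1 μM enzyme, 10 μM ssRNA, 20 μM SAM in 50 mM HEPES pH 7.5, 5 mM NaCl, 1 mM DTT, 0.25% DMSO for 10 min.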

[3] = molecular target: T1, Histone-lysine N-methyltransferase EHMT2 (Homo sapiens) (UniProt Q96KQ7); experiment: Inhibition of human G9a (913 to 1193 residues) expressed in Escherichia coli BL21 (DE3)-gold cells using histone H3 (1 to 21 residues) as substrate and 3H-SAM as cosubstrate at 10 uM pretreated with compound for 20 mins in presence of histone H3 (1 to 21 residues) followed by cosubstrate addition and measured after 1 hr; conditions: time 80.0 min
T1 sequence (whole entry): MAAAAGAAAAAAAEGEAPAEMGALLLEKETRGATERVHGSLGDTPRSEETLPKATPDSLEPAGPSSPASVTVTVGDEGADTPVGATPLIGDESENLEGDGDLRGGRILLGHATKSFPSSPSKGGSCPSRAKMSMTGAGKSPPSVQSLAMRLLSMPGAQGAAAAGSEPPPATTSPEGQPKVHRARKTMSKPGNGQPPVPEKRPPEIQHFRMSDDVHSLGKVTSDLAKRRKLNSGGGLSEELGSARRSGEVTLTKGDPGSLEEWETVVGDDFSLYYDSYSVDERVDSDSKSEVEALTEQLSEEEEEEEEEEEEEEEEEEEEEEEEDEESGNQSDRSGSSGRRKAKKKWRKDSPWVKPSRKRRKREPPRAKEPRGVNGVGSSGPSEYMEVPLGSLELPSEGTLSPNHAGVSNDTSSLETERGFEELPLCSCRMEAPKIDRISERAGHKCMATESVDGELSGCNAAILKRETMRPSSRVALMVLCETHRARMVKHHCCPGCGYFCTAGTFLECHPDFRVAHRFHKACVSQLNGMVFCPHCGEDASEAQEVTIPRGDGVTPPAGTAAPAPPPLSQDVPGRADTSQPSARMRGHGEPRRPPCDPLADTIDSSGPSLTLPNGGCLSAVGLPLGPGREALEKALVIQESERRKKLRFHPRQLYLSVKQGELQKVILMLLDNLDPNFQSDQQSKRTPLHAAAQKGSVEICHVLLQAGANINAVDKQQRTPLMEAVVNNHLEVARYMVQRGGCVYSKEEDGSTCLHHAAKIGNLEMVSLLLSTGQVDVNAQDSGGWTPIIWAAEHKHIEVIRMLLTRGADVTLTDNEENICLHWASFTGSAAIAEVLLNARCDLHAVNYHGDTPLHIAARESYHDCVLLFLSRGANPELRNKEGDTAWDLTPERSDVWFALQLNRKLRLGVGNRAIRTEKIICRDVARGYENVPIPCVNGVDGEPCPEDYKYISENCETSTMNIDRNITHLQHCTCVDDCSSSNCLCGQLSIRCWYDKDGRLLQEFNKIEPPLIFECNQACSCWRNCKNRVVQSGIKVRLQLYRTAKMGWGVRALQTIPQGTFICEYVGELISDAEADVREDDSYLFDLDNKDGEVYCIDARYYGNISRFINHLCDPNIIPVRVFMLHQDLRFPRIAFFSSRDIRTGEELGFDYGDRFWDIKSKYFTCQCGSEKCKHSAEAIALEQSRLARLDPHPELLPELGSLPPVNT
Method in brief: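 Enzymes (DOT1L 1 nM; EZH2, G9a, PRMT1 5 nM) mixed with substrate (0.05 mg/mL oligonucleosomes for DOT1L; 0.05 mg/mL core histone for EZH2; 5 μM H3 1–21 peptide for G9a; 5 μM H4 for PRMT1). Compound (10 μM) added for 20 min at room temperature, then 1 μM ³H-SAM for 1 h at 30 °C; filter-paper read-out. Triplicates, mean ± SD.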

Measured: inhibition

Chain of DNMT3A-DNMT3L (Mus musculus) (Q9CWR8 whole entry, looked up, other chains not shown): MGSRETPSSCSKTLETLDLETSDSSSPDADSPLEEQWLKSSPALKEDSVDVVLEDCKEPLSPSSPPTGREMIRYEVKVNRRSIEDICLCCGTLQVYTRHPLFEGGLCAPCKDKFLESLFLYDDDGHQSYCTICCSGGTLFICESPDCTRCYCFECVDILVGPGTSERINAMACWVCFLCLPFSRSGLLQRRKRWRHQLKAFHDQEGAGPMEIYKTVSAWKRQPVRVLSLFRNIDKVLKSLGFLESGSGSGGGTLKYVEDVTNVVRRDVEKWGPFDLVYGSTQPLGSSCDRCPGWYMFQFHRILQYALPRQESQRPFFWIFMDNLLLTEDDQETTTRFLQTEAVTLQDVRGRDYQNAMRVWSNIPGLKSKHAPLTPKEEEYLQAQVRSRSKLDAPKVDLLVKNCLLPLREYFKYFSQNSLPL

OC[C@H]1O[C@@H](n2cnc3c(NCCCc4ccc(O)cc4)ncnc32)[C@H](O)[C@@H]1O
inactive: [1] | [2] | [3]

CC(C)(C)OC(=O)N1CCC(CCCNc2ncnc3c2ncn3[C@@H]2O[C@H](CO)[C@@H](O)[C@H]2O)CC1
inactive: [1] | [2] | [3]

CC(C)(C)OC(=O)N1CCC(CCNc2ncnc3c2ncn3[C@@H]2O[C@H](CO)[C@@H](O)[C@H]2O)CC1
inactive: [1] | [2] | [3]
